Measured values reported in ChEMBL document CHEMBL3421560, “Search for factors affecting antibacterial activity and toxicity of 1,2,4-triazole-ciprofloxacin hybrids” (Eur J Med Chem, 2015).
pEC50, pIC50: −log10 of the molar value. Values after ≈ are worked out from the molar mass of the structure shown.

Key:
Staphylococcus aureus [1] = assay: Antimicrobial activity against methicillin-susceptible Staphylococcus aureus ATCC 25923 after 18 hrs by broth microdilution method; type: functional; settings: ATCC 25923, 18 h
Staphylococcus aureus [2] = assay: Antimicrobial activity against methicillin-susceptible Staphylococcus aureus ATCC 6538 after 18 hrs by broth microdilution method; type: functional; settings: ATCC 6538, 18 h
Staphylococcus aureus [3] = assay: Antimicrobial activity against Staphylococcus aureus Microbank 14001 after 18 hrs by broth microdilution method; type: functional; settings: Microbank 14001, 18 h
[4] = tested on: Staphylococcus epidermidis; assay: Antimicrobial activity against Staphylococcus epidermidis ATCC 12228 after 18 hrs by broth microdilution method; type: functional; settings: ATCC 12228, 18 h
Bacillus subtilis = assay: Antimicrobial activity against Bacillus subtilis […] after 18 hrs by broth microdilution method; type: functional
Bacillus cereus = assay: Antimicrobial activity against Bacillus cereus ATCC 10876 after 18 hrs by broth microdilution method; type: functional; settings: ATCC 10876, 18 h
Micrococcus luteus = assay: Antimicrobial activity against Micrococcus luteus ATCC 10240 after 18 hrs by broth microdilution method; type: functional; settings: ATCC 10240, 18 h
Staphylococcus aureus [5] = assay: Ratio of vancomycin MIC to compound MIC for Staphylococcus aureus Microbank 14001; type: functional
Staphylococcus aureus [6] = assay: Ratio of MBC for methicillin-susceptible Staphylococcus aureus ATCC 25923 to MIC for methicillin-susceptible Staphylococcus aureus ATCC 25923; type: functional
Method in brief: (§1)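 MBC taken as lowest concentration giving >99.9% CFU reduction of the initial inoculum; value is MBC divided by MIC for the same strain.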

Staphylococcus aureus [7] = assay: Ratio of MBC for methicillin-susceptible Staphylococcus aureus ATCC 6538 to MIC for methicillin-susceptible Staphylococcus aureus ATCC 6538; type: functional; method in brief: as §1
Staphylococcus aureus [8] = assay: Ratio of MBC for Staphylococcus aureus Microbank 14001 to MIC for Staphylococcus aureus Microbank 14001; type: functional; method in brief: as §1
Escherichia coli = assay: Antimicrobial activity against Escherichia coli ATCC 25922 after 18 hrs by broth microdilution method; type: functional; settings: ATCC 25922, 18 h
Klebsiella pneumoniae = assay: Antimicrobial activity against Klebsiella pneumoniae ATCC 13883 after 18 hrs by broth microdilution method; type: functional; settings: ATCC 13883, 18 h
Proteus mirabilis = assay: Antimicrobial activity against Proteus mirabilis ATCC 12453 after 18 hrs by broth microdilution method; type: functional; settings: ATCC 12453, 18 h
Pseudomonas aeruginosa [9] = assay: Antimicrobial activity against Pseudomonas aeruginosa ATCC 9027 after 18 hrs by broth microdilution method; type: functional; settings: ATCC 9027, 18 h
Pseudomonas aeruginosa [10] = assay: Ratio of ciprofloxacin MIC to compound MIC for Pseudomonas aeruginosa ATCC 9027; type: functional
HEK293 = assay: Cytotoxicity against HEK293 cells after 72 hrs by MTT assay; type: cell-based; settings: Homo sapiens, HEK293, 48 h; in the assay text read “48 hrs” for “72 hrs”
Method in brief: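 HEK-293 (ATCC CRL-1573) in MEM with 10% FBS plus penicillin/streptomycin, seeded 3 x 10^5 cells/well, 24 h at 37 °C, 5% CO2. Treated with compounds diluted from 50 mg/mL DMSO stock into medium with 2% FBS for 48 h. Viability by MTT formazan readout; EC50 relative to control cells, mean ± SD of three independent experiments.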

Staphylococcus aureus [11] = assay: Ratio of ciprofloxacin MIC to compound MIC for methicillin-susceptible Staphylococcus aureus ATCC 25923; type: functional
Staphylococcus aureus [12] = assay: Ratio of ciprofloxacin MIC to compound MIC for methicillin-susceptible Staphylococcus aureus ATCC 6538; type: functional
DNA gyrase = DNA gyrase (Escherichia coli, UniProt P0AES4+P0AES6); assay: Inhibition of Escherichia coli DNA gyrase after 1 hr by agarose gel electrophoresis; type: protein-complex assay
[13] = Inhibition of Escherichia coli DNA topoisomerase 4 using kDNA as substrate after 1 hr by agarose gel electrophoresis
Method in brief: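 E. coli topoisomerase IV decatenation kit: kDNA (0.5 µg) with 1 U enzyme in supplied buffer plus varying compound levels, 37 °C for 1 h. Stopped as for the gyrase assay, then 1% agarose in TAE, 1.5 h at 80 V, ethidium bromide. IC50 = concentration blocking 50% conversion to decatenated minicircles, by gel densitometry.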

SMILES | MIC (Staphylococcus aureus [1]) | MIC (Staphylococcus aureus [2]) | MIC (Staphylococcus aureus [3]) | MIC [4] | MIC (Bacillus subtilis) | MIC (Bacillus cereus) | MIC (Micrococcus luteus) | MIC (Escherichia coli) | MIC (Klebsiella pneumoniae) | MIC (Proteus mirabilis) | MIC (Pseudomonas aeruginosa [9]) | pIC50 (DNA gyrase) | pIC50 [13] | Ratio (Staphylococcus aureus [6]) | Ratio (Staphylococcus aureus [7]) | Ratio (Staphylococcus aureus [8]) | pEC50 (HEK293) | Ratio (Staphylococcus aureus [12]) | further results
O=C(O)c1cn(C2CC2)c2cc(N3CCN(Cn4nc(-c5ccccc5O)n(Cc5ccc(F)cc5)c4=S)CC3)c(F)cc2c1=O | 0.76 µM (≈ 0.49 µg/mL) | 0.19 µM (≈ 0.122 µg/mL) | 0.046 µM (≈ 0.0297 µg/mL) | 0.046 µM (≈ 0.0297 µg/mL) | 0.011 µM (≈ 0.00709 µg/mL) | 0.093 µM (≈ 0.06 µg/mL) | 0.76 µM (≈ 0.49 µg/mL) | 0.011 µM (≈ 0.00709 µg/mL) | 0.093 µM (≈ 0.06 µg/mL) | 0.023 µM (≈ 0.0148 µg/mL) | 0.046 µM (≈ 0.0297 µg/mL) | – | – | <=4 | <=4 | <=4 | – | – | Ratio (Staphylococcus aureus [5]): 15
COc1ccc(-n2c(-c3ccc(O)cc3)nn(CN3CCN(c4cc5c(cc4F)c(=O)c(C(=O)O)cn5C4CC4)CC3)c2=S)cc1 | 0.76 µM (≈ 0.488 µg/mL) | 0.19 µM (≈ 0.122 µg/mL) | 0.093 µM (≈ 0.0598 µg/mL) | 0.37 µM (≈ 0.238 µg/mL) | 0.023 µM (≈ 0.0148 µg/mL) | 0.19 µM (≈ 0.122 µg/mL) | 1.52 µM (≈ 0.977 µg/mL) | 0.012 µM (≈ 0.00771 µg/mL) | 0.093 µM (≈ 0.0598 µg/mL) | 0.023 µM (≈ 0.0148 µg/mL) | 0.023 µM (≈ 0.0148 µg/mL) | – | – | <=4 | <=4 | <=4 | 3.98 | – | Ratio (Pseudomonas aeruginosa [10]): 31
COc1ccc(Cn2c(-c3ccccc3O)nn(CN3CCN(c4cc5c(cc4F)c(=O)c(C(=O)O)cn5C4CC4)CC3)c2=S)cc1 | 0.36 µM (≈ 0.236 µg/mL) | 0.091 µM (≈ 0.0598 µg/mL) | 0.091 µM (≈ 0.0598 µg/mL) | 0.046 µM (≈ 0.0302 µg/mL) | 0.011 µM (≈ 0.00722 µg/mL) | 0.091 µM (≈ 0.0598 µg/mL) | 1.49 µM (≈ 0.979 µg/mL) | 0.011 µM (≈ 0.00722 µg/mL) | 0.023 µM (≈ 0.0151 µg/mL) | 0.023 µM (≈ 0.0151 µg/mL) | 0.023 µM (≈ 0.0151 µg/mL) | – | – | <=4 | <=4 | <=4 | 4.10 | 8 | Ratio (Pseudomonas aeruginosa [10]): 31
COc1ccc(Cn2c(-c3cccc(O)c3)nn(CN3CCN(c4cc5c(cc4F)c(=O)c(C(=O)O)cn5C4CC4)CC3)c2=S)cc1 | 0.18 µM (≈ 0.118 µg/mL) | 0.091 µM (≈ 0.0598 µg/mL) | 0.046 µM (≈ 0.0302 µg/mL) | 0.091 µM (≈ 0.0598 µg/mL) | 0.091 µM (≈ 0.0598 µg/mL) | 0.18 µM (≈ 0.118 µg/mL) | 1.49 µM (≈ 0.979 µg/mL) | 0.011 µM (≈ 0.00722 µg/mL) | 0.091 µM (≈ 0.0598 µg/mL) | 0.023 µM (≈ 0.0151 µg/mL) | 0.18 µM (≈ 0.118 µg/mL) | – | – | <=4 | <=4 | <=4 | 4.20 | 8 | Ratio (Staphylococcus aureus [11]): 16; Ratio (Staphylococcus aureus [5]): 15
O=C(O)c1cn(C2CC2)c2cc(N3CCN(Cn4nc(-c5cccc(O)c5)n(-c5cccc(I)c5)c4=S)CC3)c(F)cc2c1=O | – | – | – | – | – | – | – | – | – | – | – | 5.01 | 4.11 | – | – | – | – | – | –
O=C(O)c1cn(C2CC2)c2cc(N3CCN(Cn4nc(-c5cccc(O)c5)n(-c5cc(Cl)cc(Cl)c5)c4=S)CC3)c(F)cc2c1=O | – | – | – | – | – | – | – | – | – | – | – | 5.22 | 4.10 | – | – | – | – | – | –

Continued, in another order:

MIC (Staphylococcus aureus [1]) | MIC (Staphylococcus aureus [2]) | MIC (Staphylococcus aureus [3]) | MIC [4] | MIC (Bacillus subtilis) | MIC (Bacillus cereus) | MIC (Micrococcus luteus) | MIC (Escherichia coli) | MIC (Klebsiella pneumoniae) | MIC (Proteus mirabilis) | MIC (Pseudomonas aeruginosa [9]) | pIC50 (DNA gyrase) | pIC50 [13] | SMILES | Ratio (Staphylococcus aureus [6]) | Ratio (Staphylococcus aureus [7]) | Ratio (Staphylococcus aureus [8]) | pEC50 (HEK293) | Ratio (Staphylococcus aureus [12]) | further results
0.19 µM (≈ 0.12 µg/mL) | 0.19 µM (≈ 0.12 µg/mL) | 0.19 µM (≈ 0.12 µg/mL) | 0.095 µM (≈ 0.0599 µg/mL) | 0.048 µM (≈ 0.0303 µg/mL) | 0.095 µM (≈ 0.0599 µg/mL) | 1.55 µM (≈ 0.978 µg/mL) | 0.024 µM (≈ 0.0151 µg/mL) | 0.19 µM (≈ 0.12 µg/mL) | 0.048 µM (≈ 0.0303 µg/mL) | 0.38 µM (≈ 0.24 µg/mL) | – | – | O=C(O)c1cn(C2CC2)c2cc(N3CCN(Cn4nc(-c5ccc(O)cc5)n(-c5ccc(F)cc5)c4=S)CC3)c(F)cc2c1=O | <=4 | <=4 | <=4 | 3.97 | – | Ratio (Staphylococcus aureus [11]): 16
2.96 µM (≈ 0.981 µg/mL) | 0.72 µM (≈ 0.239 µg/mL) | – | 1.48 µM (≈ 0.49 µg/mL) | 0.09 µM (≈ 0.0298 µg/mL) | 0.36 µM (≈ 0.119 µg/mL) | 5.88 µM (≈ 1.95 µg/mL) | 0.024 µM (≈ 0.00795 µg/mL) | 0.36 µM (≈ 0.119 µg/mL) | 0.045 µM (≈ 0.0149 µg/mL) | 0.72 µM (≈ 0.239 µg/mL) | – | 4.10 | O=C(O)c1cn(C2CC2)c2cc(N3CCNCC3)c(F)cc2c1=O [CIPROFLOXACIN] | – | – | – | – | – | –
– | – | – | – | – | – | – | – | – | – | – | 5.20 | 3.81 | CCCc1nn(CN2CCN(c3cc4c(cc3F)c(=O)c(C(=O)O)cn4C3CC3)CC2)c(=S)n1-c1cccc(I)c1 | – | – | – | – | – | –
0.37 µM (≈ 0.239 µg/mL) | 0.093 µM (≈ 0.06 µg/mL) | 0.37 µM (≈ 0.239 µg/mL) | 0.19 µM (≈ 0.122 µg/mL) | 0.023 µM (≈ 0.0148 µg/mL) | 0.093 µM (≈ 0.06 µg/mL) | 0.76 µM (≈ 0.49 µg/mL) | 0.006 µM (≈ 0.00387 µg/mL) | 0.046 µM (≈ 0.0297 µg/mL) | 0.006 µM (≈ 0.00387 µg/mL) | 0.093 µM (≈ 0.06 µg/mL) | – | – | O=C(O)c1cn(C2CC2)c2cc(N3CCN(Cn4nc(-c5cccc(O)c5)n(Cc5ccc(F)cc5)c4=S)CC3)c(F)cc2c1=O | <=4 | <=4 | <=4 | 4.16 | 8 | –
